In ChEMBL document CHEMBL1142115, “Furanocembranoids from the stem bark of Croton oblongifolius” (J Nat Prod, 2007):
In brackets after ≈: the same amount, converted by molar mass.

Columns and labels:
Format in all cases: cell-based
[1] = Cytotoxicity against human KATO3 cells by MTT assay
Summary of the method: (§1)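 In vitro cytotoxicity by MTT colorimetric read-out on human tumor cultures: BT474 (breast carcinoma), CHAGO (lung carcinoma), Hep-G2 (hepatocarcinoma), KATO-3 (gastric carcinoma) and SW-620 (colon carcinoma). Each pure isolate was tested on all five lines.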

[2] = Cytotoxicity against human CHAGO cells by MTT assay; summary of the method: as §1
[3] = system: HepG2; assay: Cytotoxicity against human HepG2 cells by MTT assay; summary of the method: as §1
[4] = system: SW-620; assay: Cytotoxicity against human SW620 cells by MTT assay; summary of the method: as §1
[5] = Cytotoxicity against human BT474 cells by MTT assay; details: BT-474; summary of the method: as §1

Question: With CC(C)[C@H]1/C=C/[C@@](C)(O)CC[C@@H](O)[C@@](C)(O)Cc2cc(co2)CC1 [FURANOCEMBRANOID 3] as the compound, how does the IC50 [1] read?
Answer: 8.2 µg/mL (≈ 24.4 µM)

Question: And the IC50 [2]?
Answer: 7.1 µg/mL (≈ 21.1 µM)

Question: What about the IC50 [3] of the same compound?
Answer: 5.7 µg/mL (≈ 16.9 µM)

Question: What about the IC50 [4] of the same compound?
Answer: 5.6 µg/mL (≈ 16.6 µM)

Question: What about the IC50 [5] of the same compound?
Answer: 9.6 µg/mL (≈ 28.5 µM)

Question: For CC(C)[C@H]1/C=C/[C@@](C)(O)CC[C@@H]2O[C@@]2(C)Cc2cc(co2)CC1 [FURANOCEMBRANOID 2], which IC50 [1] is on record?
Answer: 6.8 µg/mL (≈ 21.4 µM)

Question: What about the IC50 [2] of the same compound?
Answer: > 10 µg/mL

Question: What about the IC50 [3] of the same compound?
Answer: > 10 µg/mL

Question: And the IC50 [4]?
Answer: 9.9 µg/mL (≈ 31.1 µM)

Question: And the IC50 [5]?
Answer: 9.5 µg/mL (≈ 29.8 µM)

Question: With C/C1=C\CC[C@](C)(O)/C=C/[C@H](C(C)C)CCc2coc(c2)C1 [FURANOCEMBRANOID 1] as the compound, how does the IC50 [1] read?
Answer: 5.9 µg/mL (≈ 19.5 µM)

Question: And the IC50 [2]?
Answer: 7 µg/mL (≈ 23.1 µM)

Question: What about the IC50 [3] of the same compound?
Answer: 5.6 µg/mL (≈ 18.5 µM)

Question: And the IC50 [4]?
Answer: 6.3 µg/mL (≈ 20.8 µM)

Question: And the IC50 [5]?
Answer: 7.8 µg/mL (≈ 25.8 µM)

Question: For CC(C)[C@H]1/C=C/[C@@](C)(O)CC[C@@H](O)[C@@](C)(O)C[C@H]2C=C(CC1)C(=O)O2 [FURANOCEMBRANOID 4], which IC50 [1] is on record?
Answer: 8.1 µg/mL (≈ 23 µM)

Question: What about the IC50 [2] of the same compound?
Answer: 9.3 µg/mL (≈ 26.4 µM)

Question: And the IC50 [3]?
Answer: 6.1 µg/mL (≈ 17.3 µM)

Question: And the IC50 [4]?
Answer: 6 µg/mL (≈ 17 µM)

Question: What about the IC50 [5] of the same compound?
Answer: 9.6 µg/mL (≈ 27.2 µM)
